Assay results taken from ChEMBL document CHEMBL2157862, “A novel spirocyclic tropanyl-Δ²-isoxazoline derivative enhances citalopram and paroxetine binding to serotonin transporters as well as serotonin uptake” (Bioorg Med Chem, 2012).
Active and inactive are the calls of the source. The rule behind the calls is not given here.

Legend:
[1] = target: Sodium-dependent dopamine transporter (Rattus norvegicus, UniProt P23977); test: Displacement of [3H]-WIN35428 from DAT in rat striatal membranes after 90 mins; assay type: cell membranes, Membrane
Sodium-dependent dopamine transporter, sequence (P23977 whole entry): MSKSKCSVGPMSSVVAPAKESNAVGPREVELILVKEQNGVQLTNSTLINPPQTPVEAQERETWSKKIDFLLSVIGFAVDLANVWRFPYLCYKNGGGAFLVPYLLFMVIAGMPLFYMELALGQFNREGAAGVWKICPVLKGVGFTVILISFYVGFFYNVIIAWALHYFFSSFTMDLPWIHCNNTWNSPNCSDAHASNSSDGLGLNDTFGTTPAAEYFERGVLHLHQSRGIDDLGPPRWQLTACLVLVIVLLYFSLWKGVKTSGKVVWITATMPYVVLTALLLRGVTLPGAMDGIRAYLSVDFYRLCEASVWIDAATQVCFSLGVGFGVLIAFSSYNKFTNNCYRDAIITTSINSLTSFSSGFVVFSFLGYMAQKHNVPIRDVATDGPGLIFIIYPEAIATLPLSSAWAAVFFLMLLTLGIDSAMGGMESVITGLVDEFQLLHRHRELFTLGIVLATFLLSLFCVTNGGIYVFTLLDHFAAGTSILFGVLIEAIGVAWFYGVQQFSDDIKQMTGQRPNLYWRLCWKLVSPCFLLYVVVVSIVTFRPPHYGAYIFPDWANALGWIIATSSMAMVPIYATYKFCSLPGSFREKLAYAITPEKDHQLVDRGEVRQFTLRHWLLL
Procedure, shortened: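 Frozen rat striatal membranes in 50 mM Tris-HCl pH 7.4 with 120 mM NaCl and 5 mM KCl, incubated 90 min at 4 °C with 2 nM [3H]WIN 35,428. Nonspecific binding defined with 3 µM nomifensine. Stopped by rapid filtration on albumin-presoaked GF/B filters, then scintillation counting.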

[2] = target: Sodium-dependent serotonin transporter (Rattus norvegicus) (UniProt P31652); test: Displacement of [3H]-citalopram from SERT in rat cortical membranes at 10 uM after 60 mins; assay type: cell membranes; settings: Membrane
Sodium-dependent serotonin transporter (Rattus norvegicus), sequence (P31652 whole entry): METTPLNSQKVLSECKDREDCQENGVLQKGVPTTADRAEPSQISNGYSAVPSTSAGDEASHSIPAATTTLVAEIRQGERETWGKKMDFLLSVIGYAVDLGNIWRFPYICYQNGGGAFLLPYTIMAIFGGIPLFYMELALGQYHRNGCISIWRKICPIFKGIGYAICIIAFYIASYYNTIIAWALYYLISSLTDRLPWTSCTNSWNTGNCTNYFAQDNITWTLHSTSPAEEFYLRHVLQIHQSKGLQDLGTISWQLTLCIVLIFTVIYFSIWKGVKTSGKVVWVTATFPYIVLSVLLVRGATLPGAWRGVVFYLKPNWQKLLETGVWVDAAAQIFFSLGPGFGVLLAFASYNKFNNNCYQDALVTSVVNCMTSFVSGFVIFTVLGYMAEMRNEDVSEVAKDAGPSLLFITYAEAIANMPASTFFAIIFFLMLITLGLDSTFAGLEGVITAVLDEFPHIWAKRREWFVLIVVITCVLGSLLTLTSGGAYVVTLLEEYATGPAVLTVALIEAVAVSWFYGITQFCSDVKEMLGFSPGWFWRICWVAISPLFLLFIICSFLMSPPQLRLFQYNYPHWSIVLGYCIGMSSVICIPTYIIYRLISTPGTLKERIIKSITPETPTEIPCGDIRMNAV
Procedure, shortened: (§1)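 Frozen rat cortical membranes (washed pellets) in 50 mM Tris-HCl pH 7.4 with 120 mM NaCl and 5 mM KCl, incubated with [3H]citalopram with or without compound. Nonspecific binding defined with 10 µM (S)-citalopram. Bound radioactivity measured by filtration and scintillation counting. Mean ± S.E.M. of replicates; Student's t test vs vehicle.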

[3] = target: Sodium-dependent serotonin transporter (Rattus norvegicus, UniProt P31652); test: Displacement of [3H]-citalopram from SERT in rat cortical membranes after 60 mins; assay type: cell membranes, Membrane; procedure, shortened: as §1
Sodium-dependent serotonin transporter, sequence (P31652 whole entry): as above

[4] = target: Sodium-dependent serotonin transporter (Rattus norvegicus) (UniProt P31652); test: Increase of [3H]-citalopram binding to SERT in rat cortical membranes after 60 mins; assay type: cell membranes; settings: Membrane; procedure, shortened: as §1
[5] = target: Sodium-dependent serotonin transporter (Rattus norvegicus) (UniProt P31652); test: Increase of [3H]-citalopram binding to SERT in rat cortical membranes at 3 to 30 uM after 60 mins; assay type: cell membranes; settings: Membrane; procedure, shortened: as §1
[6] = target: Sodium-dependent serotonin transporter (Rattus norvegicus) (UniProt P31652); test: Increase of [3H]-citalopram binding to SERT in rat cortical membranes at 10 uM after 60 mins; assay type: cell membranes; settings: Membrane; procedure, shortened: as §1
[7] = target: Sodium-dependent serotonin transporter (Rattus norvegicus) (UniProt P31652); test: Increase of SERT-mediated [3H]-5HT uptake in rat brain cortex synaptosomes at 3 to 100 uM after 7 mins by scintillation counting; assay type: subcellular
Procedure, shortened: (§2)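 Rat cortex P2 synaptosomes from 0.32 M sucrose homogenate, resuspended in HEPES-buffered saline pH 7.4 with glucose, ascorbate and pargyline. Aliquots equal to 3 mg tissue preincubated 7 min at 35 °C with compound. Uptake then ran 5 min after adding 100 nM [3H]5-HT, stopped by filtration, and counted by scintillation. Nonspecific uptake defined with 10 µM (S)-citalopram.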

[8] = target: Sodium-dependent serotonin transporter (Rattus norvegicus) (UniProt P31652); test: Increase of SERT-mediated [3H]-5HT uptake in rat brain cortex synaptosomes after 7 mins by scintillation counting; assay type: subcellular; procedure, shortened: as §2
[9] = target: Sodium-dependent serotonin transporter (Rattus norvegicus) (UniProt P31652); test: Increase of SERT-mediated [3H]-5HT uptake in rat brain cortex synaptosomes at 10 uM after 7 mins by scintillation counting; assay type: subcellular; procedure, shortened: as §2
[10] = target: Sodium-dependent serotonin transporter (Rattus norvegicus) (UniProt P31652); test: Increase of SERT-mediated [3H]-5HT uptake in rat brain cortex synaptosomes at 10 to 30 uM after 7 mins by scintillation counting; assay type: subcellular; procedure, shortened: as §2
[11] = target: Sodium-dependent serotonin transporter (Rattus norvegicus) (UniProt P31652); test: Increase of [3H]paroxetine binding to SERT in rat cortical membranes at 10 uM after 60 mins; assay type: cell membranes; settings: Membrane
Procedure, shortened: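 Saturation binding in rat cortical membranes (Tris-HCl 50 mM pH 7.4, 120 mM NaCl, 5 mM KCl) at varied [3H]paroxetine concentrations, with or without 10 µM compound. Specific binding by scintillation counting. Mean ± SD of 4 replicates. One-site hyperbola fit gave Bmax and Kd.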

[12] = target: Sodium-dependent serotonin transporter (Rattus norvegicus) (UniProt P31652); test: Increase of [3H]-citalopram binding to SERT in rat cortical membranes at 10 to 30 uM after 60 mins; assay type: cell membranes; settings: Membrane; procedure, shortened: as §1

| Compound | inhibition [2] | also measured |
| --- | --- | --- |
| c1ccc(COC2=NO[C@]3(C2)C[C@H]2CC[C@@H](C3)N2)cc1 | inactive | IC50 [1]: 5 µM |
| CCOC(=O)C1=NO[C@]2(C1)C[C@H]1CC[C@@H](C2)N1C | inactive | – |
| C#CCOC1=NO[C@]2(C1)C[C@H]1CC[C@@H](C2)N1C | inactive | – |
| C[N+]1(C)[C@@H]2CC[C@H]1C[C@@]1(CC(Br)=NO1)C2 | inactive | – |
| CN1[C@@H]2CC[C@H]1C[C@@]1(CC(=O)NO1)C2 | inactive | – |
| C[N+]1(C)[C@@H]2CC[C@H]1C[C@@]1(CC(CO)=NO1)C2 | inactive | – |
| BrC1=NO[C@]2(C1)C[C@H]1CC[C@@H](C2)N1 | inactive | – |
| C[N+]1(C)[C@@H]2CC[C@H]1C[C@@]1(CC(OCc3ccccc3)=NO1)C2 | inactive | – |
| CN1O[C@]2(CC1=O)C[C@H]1CC[C@@H](C2)N1 | – | IC50 [3]: 5 µM |
| CCOC1=NO[C@]2(C1)C[C@H]1CC[C@@H](C2)[N+]1(C)C | inactive | IC50 [1]: 5 µM |
| COC1=NO[C@]2(C1)C[C@H]1CC[C@@H](C2)[N+]1(C)C | inactive | – |
| C#CCOC1=NO[C@]2(C1)C[C@H]1CC[C@@H](C2)N1 | inactive | – |
| CN1O[C@]2(CC1=O)C[C@H]1CC[C@@H](C2)N1C | inactive | Activity [4]: inactive |
| CCOC1=NO[C@]2(C1)C[C@H]1CC[C@@H](C2)N1 | inactive | IC50 [1]: 5 µM |
| C#CCOC1=NO[C@]2(C1)C[C@H]1CC[C@@H](C2)[N+]1(C)C | inactive | – |
| O=C1C[C@]2(C[C@H]3CC[C@@H](C2)N3)ON1 | inactive | IC50 [1]: 5 µM |
| CCOC1=NO[C@]2(C1)C[C@H]1CC[C@@H](C2)N1C | inactive | IC50 [1]: 5 µM; Activity [5]: Active; Activity [6]: 11%; Activity [7]: Active |
| COC1=NO[C@]2(C1)C[C@H]1CC[C@@H](C2)N1 | inactive | – |
| CN1[C@@H]2CC[C@H]1C[C@@]1(CC(OCc3ccccc3)=NO1)C2 | inactive | – |
| CN1[C@@H]2CC[C@H]1C[C@@]1(CC(Br)=NO1)C2 | inactive | – |
| COC1=NO[C@]2(C1)C[C@H]1CC[C@@H](C2)N1C | inactive | Activity [8]: Dose-dependent effect; Activity [9]: 30%; Activity [4]: Dose-dependent effect; Activity [10]: Active; Activity [11]: Active; Activity [6]: 25%; Activity [12]: Active |
| CCOC(=O)C1=NO[C@]2(C1)C[C@H]1CC[C@@H](C2)[N+]1(C)C | inactive | – |
| CN1[C@@H]2CC[C@H]1C[C@@]1(CC(CO)=NO1)C2 | inactive | – |
